This excerpt belongs to a sample that is enriched for hits.
ABCG2 block = blocks JC-1 efflux by human ABCG2 transporter; IgMXP3 cells, flow cytometry; AID 1325; inhibition, % at 6.6 µM; 0.1% of 190,000 active;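 active = inhibition above 80%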;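 also: 0% = DMSO and 100% = nicardipine control wells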
Target sequence (Q9UNQ0 whole entry, looked up): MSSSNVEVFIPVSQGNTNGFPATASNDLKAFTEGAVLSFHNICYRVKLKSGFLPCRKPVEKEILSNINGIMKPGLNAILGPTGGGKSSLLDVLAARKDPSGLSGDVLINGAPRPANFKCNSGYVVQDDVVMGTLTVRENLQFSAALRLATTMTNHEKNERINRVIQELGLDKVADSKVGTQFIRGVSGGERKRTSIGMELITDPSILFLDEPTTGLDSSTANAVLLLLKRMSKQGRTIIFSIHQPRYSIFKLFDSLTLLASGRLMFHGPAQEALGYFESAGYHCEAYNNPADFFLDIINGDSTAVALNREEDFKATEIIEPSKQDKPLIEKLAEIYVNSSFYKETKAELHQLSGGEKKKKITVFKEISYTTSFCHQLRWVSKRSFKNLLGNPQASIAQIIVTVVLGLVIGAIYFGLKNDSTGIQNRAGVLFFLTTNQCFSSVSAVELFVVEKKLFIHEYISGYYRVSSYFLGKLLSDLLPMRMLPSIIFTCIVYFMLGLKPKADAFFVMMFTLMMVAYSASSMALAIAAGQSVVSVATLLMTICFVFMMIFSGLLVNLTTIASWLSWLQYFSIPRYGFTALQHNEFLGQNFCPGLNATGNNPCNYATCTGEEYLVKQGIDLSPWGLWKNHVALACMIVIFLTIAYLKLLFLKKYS
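Read-out basis: Efflux inhibition in percent versus controls | Test system: ABCG2 IgMXP3 and barcoded ABCB1 CCRF-Adr cell mix | Quantity: 3 million cells/mL in well | Schedule: 10 min at 25 °C | Control set: Nicardipine as high control, DMSO as low control | Reagent: JC-1 as fluorescent efflux pump substrate | Signal: Flow cytometry of retained JC-1 fluorescence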
ABCB1 block = blocks JC-1 efflux by human ABCB1 transporter. AID 1326. CCRF-Adr cells, flow cytometry. inhibition, % at 6.6 µM. 0.067% of 190,000 active; in the data active = inhibition above about 40%;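 also: 0% = vehicle and 100% = reference inhibitor; higher value means more JC-1 retained so stronger ABCB1 efflux block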
FLuc inh counter = counter-screen for luciferase assay inhibitors: firefly luciferase inhibition; P08659; ATPLite firefly luciferase biochemical luminescence, 10 min; inhibition, % at 10 µM; 1.5% of 200,000 active;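 active = inhibition above about 50% when tested at 10 µM, limit read from the data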
ABCB6 inh MLPCN = inhibitors of human ABC transporter ABCB6. K562-ABCB6 porphyrin accumulation, flow cytometry, 1 h; hits give low values. fluorescence ratio to DMSO, % at 10 µM. Q9NP58. 0.19% of 360,000 active;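 active = fluorescence ratio to DMSO below 75%, the collection mean minus 3 SD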;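 also: signal is porphyrin accumulated inside mitochondria; 100% equals median channel fluorescence of DMSO control wells; lower ratio means ABCB6 inhibition with less porphyrin fluorescence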
Diaph act CS = diaphorase activation or chemical reduction counter-screen. 0.005% of 190,000 active. Diaphorase/resazurin coupled assay, resorufin fluorescence, 16 min; hits give high values; 1 = vehicle wells, 0 = NADH-free wells. activation factor at 20 µM;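 active = diaphorase activity raised at least twofold by the compound at 20 µM; inactive = activation factor below 2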
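Material: bacterial diaphorase enzyme (C. kluyveri); amount: enzyme 0.07 U/mL final; reagent: NADH substrate 0.114 mM plus resazurin dye 0.1 mM, final; doses: single compound dose of 20 µM, 1% DMSO final; timing: 16 min enzyme reaction, ambient temperature; measured by: fluorescence of resorufin, 544 nm excitation, 590 nm emission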
FLuc act counter = firefly luciferase counter-screen for stimulation assays; P08659; ATPlite luciferase biochemical, luminescence, 10 min; 0 = ATP-free wells, 1 = DMSO control; activation factor at 10 µM; 200,000 tested, under 10 active; AID 1027;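 active = luciferase activation factor, scaled between plate controls, of at least 2 with compound at 10 µM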
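Material: luciferase plus luciferin reagent, cell-free. Medium: PBS buffer for ATP. Also added: ATP substrate, dispensed from a 10.24 µM working solution in PBS. Doses: test compounds dosed from 2 mM stocks in 100% DMSO. Incubation: 10 min post-reagent at room temperature. Technique: light output (luminescence). Read-out basis: luminescence gain marking luciferase activators.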
Numbers without * were called inactive; . = no result given.

SMILES | ABCG2 block | ABCB1 block | FLuc inh counter | ABCB6 inh MLPCN | Diaph act CS | FLuc act counter
Cc1ccc(Nc2nc(CSc3nnnn3-c3ccccc3)cs2)cc1 | 1 | 0 | -5 | 97 | 0.7 | 1
Cc1cc(C(=O)N2CCC2(C)C(=O)Nc2cc(C(C)(C)C)nn2C)nn1C (centres undefined) | . | . | . | 98 | . | .
O=c1c2cc(-c3ccccc3)sc2nc2n1CCC2 | 2 | 0 | 68* | . | 0.9 | 0.3
Cc1ccc(C(=O)NNC(=O)c2ccco2)cc1 | 3 | 1 | 57* | 101 | 0.9 | 0.4
Cc1cc(C(=O)Nc2ccc3c(c2)OCCO3)co1 | 31 | -1 | 75* | 94 | 0.9 | 0.2
CC(/C=N/NC(=O)c1cccs1)=C\c1ccccc1 | 24 | -2 | 76* | 98 | 1 | 0.2
Fc1ccc(-n2nnc(-c3cnc4ccccc4c3)n2)cc1 | 4 | 1 | 74* | 98 | 0.9 | 0.3
CC(=O)Nc1ccc(C(C#N)=Cc2ccc(N(C)CCC#N)cc2)cc1 | . | . | . | 98 | . | .
O=C(C1CCC(Cn2c(=S)[nH]c3ccccc3c2=O)CC1)N1CCN(c2ccccc2)CC1 (centres undefined) | . | . | . | 104 | . | .
CSc1n[nH]c(NCc2ccc(Cl)cc2)n1 | 4 | 0 | 19 | 101 | 1 | 0.8
Nc1[nH]c(N=NC(=O)c2ccc(Cl)cc2)c2ccccc12 | 7 | 0 | 48 | 99 | 1 | 0.5
COc1cccc(NC(=O)c2ccc(-n3cnnn3)cc2)c1 | . | . | . | 176 | . | .
O=C(COc1ccccc1Cl)Nc1ccc(Cl)cn1 | 34 | 1 | 69* | 92 | 0.8 | 0.3
C=CCNC(=S)N/N=C/c1ccc(C(F)(F)F)cc1 | 4 | 0 | 52* | 98 | 1 | 0.5
c1ccc(-c2cn3c4c(sc3n2)CCCC4)cc1 | 8 | 1 | 95* | 98 | 0.8 | 0.1
COc1ccc(NC(=O)c2cc3ccccc3o2)cc1OC | . | . | . | 96 | . | .
O=C(COC(=O)c1ccco1)Nc1ccc2c(c1)OCCO2 | 14 | 0 | 69* | 96 | 0.9 | 0.3
Cc1c(NC(C)c2ccccc2O)c(=O)n(-c2ccccc2)n1C (centres undefined) | 1 | 0 | -2 | 54* | 1 | 1
O=C(CCCc1ccccc1)c1ccc2c(c1)OCCO2 | -3 | -1 | 95* | 100 | 0.8 | 0
CN(C)c1ccc(C(=O)/C=C/c2ccccc2)cc1 | 2 | -2 | 78* | 99 | 1 | 0.2
COc1ccc(OC)c(C2C(C(=O)c3cccs3)=C(O)C(=O)N2CCN2CCOCC2)c1 (centres undefined) | . | . | . | 95 | . | .
CC(C)c1ccc(-c2cc(C(=O)NN3CCN(C)CC3)c3ccccc3n2)cc1 | -2 | 1 | 88* | 85 | 1 | 0.1
CCCn1c(N)c(N(CCOC)C(=O)c2ccc(N(C)S(=O)(=O)c3ccc(C)cc3)cc2)c(=O)[nH]c1=O | . | . | . | 98 | . | .
Cc1c(O)nc(SCC(=O)Nc2nccs2)n(-c2ccccc2F)c1=O | . | . | . | 92 | . | .
Cc1ccc(C#N)c(SCc2nnc(-c3ccc(Cl)cc3)o2)n1 | -2 | 0 | 60* | 100 | 0.8 | 0.4
SMILES | ABCG2 block | ABCB1 block | FLuc inh counter | ABCB6 inh MLPCN | Diaph act CS | FLuc act counter
CCN(CC)C(=O)[C@H]1CC(CC(=O)NCc2ccc(OC)c(OC)c2)C(=O)N2CCc3c([nH]c4ccccc34)[C@]12C (some centres undefined) | . | . | . | 95 | . | .
Cn1c(/N=C/c2c[nH]c3ccccc23)nc2ccccc21 | 48 | 2 | 88* | 101 | 0.7 | 0.1
CCc1nc2ccc(C(=O)NCCOc3ccc(OC)cc3)cn2c1N(C)Cc1cccs1 | . | . | . | 92 | . | .
O=C(Nc1ccccc1)C1CCOC1=O (centres undefined) | . | . | . | 98 | . | .
Cc1ccnc(NC(=O)c2ccc(N3C(=O)CCC3=O)cc2)c1 | 3 | 1 | 79* | 88 | 1.2 | 0.2
COCCN(Cc1ccco1)C(=O)C1CCCN(c2ncnc3c2nc2n3CCCCC2)C1 (centres undefined) | . | . | . | 107 | . | .
c1csc(CNCCCN2CCOCC2)c1 | 5 | 1 | -4 | 102 | 0.8 | 1
O=C(NCc1cccs1)c1cc(S(=O)(=O)N2CCOCC2)c(Cl)cc1Cl | . | . | . | 94 | . | .
Cc1cc(C2=NNC(=Nc3ccccc3)SC2)c(C)n1C | 2 | 0 | 61* | 95 | 1.1 | 0.4
O=c1[nH]c(CSc2ccccn2)nc2c1oc1ccccc12 | 4 | 1 | 61* | 103 | 1 | 0.4
CN(C)c1cc[n+](CC(=O)Nc2ccc(Cl)c([N+](=O)[O-])c2)cc1 | . | . | . | 100 | . | .
N/C(=N\OC(=O)c1cc(Br)ccc1Cl)c1ccccn1 | 27 | 2 | 52* | 99 | 1 | 0.5
Cc1ccc2oc(=O)c3cnn(CC(=O)NCCN(C)C)c3c2c1 | 5 | 1 | -4 | 89 | 0.9 | 1
CC1(C)CC(=O)c2sc(NC(=O)C(C)(C)C)nc2C1 | 0 | -1 | 12 | 93 | 1.2 | 0.9
CC(=O)Oc1ccc(/C(C)=N/N2CCN(Cc3ccc(C)cc3)CC2)cc1 | . | . | . | 93 | . | .
CC(C)c1ccc(C2(C)NC(=O)N(CC(=O)N3CCN(C(=O)c4cccs4)CC3)C2=O)cc1 (centres undefined) | . | . | . | 99 | . | .
Cc1[nH]n(C(N)=S)c(=O)c1N=Nc1cc(-c2ccc(Br)cc2)[nH]n1 | -3 | -1 | 56* | 94 | 0.5 | 0.4
Cc1c(O)ccc2c3c(c(=O)oc12)CCCC3 | 1 | 0 | -2 | 91 | 0.9 | 1
CC(OC(=O)CCN=C1NS(=O)(=O)c2ccccc21)C(=O)N(C)C1CCCCC1 (centres undefined) | . | . | . | 103 | . | .
COC(=O)C(C)N1C(=O)S/C(=C\c2cc(C)n(-c3ccccn3)c2C)C1=O (centres undefined) | 5 | 1 | 56* | 102 | 0.9 | 0.4
CCN=c1scc(-c2ccccc2)n1/N=C/c1ccccn1 | 29 | 0 | 74* | 100 | 0.8 | 0.3
Cc1cccc(NC(=O)/C=C/c2cccs2)n1 | -1 | 0 | 65* | 100 | 1.1 | 0.3
C(=N\NC1=Nc2cccc3cccc1c23)/c1cccnc1 | -1 | -1 | 60* | 126 | 0.9 | 0.4
CCN(CC)CCCNC(=O)c1ccc2c(Cl)c3c(nc2c1)CCCC3 | 7 | 0 | -4 | 86 | 1 | 1
O=C(/C=C/c1ccco1)N1CCc2ccccc21 | 0 | 0 | 82* | 91 | 0.7 | 0.2
CC1CN/C(=C\C(=O)c2ccc(Cl)cc2)C(=O)N1 (centres undefined) | 4 | 0 | 51* | 87 | 1.1 | 0.5
O=c1[nH]c2ccccc2cc1-c1nnn(-c2ccc(F)cc2)n1 | 2 | 1 | 65* | 98 | 1 | 0.4
COc1ccc(C)cc1Nc1nc(N)c2ccccc2n1 | . | . | . | 100 | . | .

Bioassay records deposited in PubChem by several laboratories.
